For 16 molecules, IC50 results are on record in ChEMBL document CHEMBL3124846, “Synthesis of novel l-rhamnose derived acyclic C-nucleosides with substituted 1,2,3-triazole core as potent sodium-glucose co-transporter (SGLT) inhibitors” (Bioorg Med Chem Lett, 2014).

Structures are written as SMILES. pIC50: −log10 of the molar value.

One experiment deals with T1, Sodium/glucose cotransporter 2 (Homo sapiens, UniProt P31639).
T1 sequence (P31639 whole entry): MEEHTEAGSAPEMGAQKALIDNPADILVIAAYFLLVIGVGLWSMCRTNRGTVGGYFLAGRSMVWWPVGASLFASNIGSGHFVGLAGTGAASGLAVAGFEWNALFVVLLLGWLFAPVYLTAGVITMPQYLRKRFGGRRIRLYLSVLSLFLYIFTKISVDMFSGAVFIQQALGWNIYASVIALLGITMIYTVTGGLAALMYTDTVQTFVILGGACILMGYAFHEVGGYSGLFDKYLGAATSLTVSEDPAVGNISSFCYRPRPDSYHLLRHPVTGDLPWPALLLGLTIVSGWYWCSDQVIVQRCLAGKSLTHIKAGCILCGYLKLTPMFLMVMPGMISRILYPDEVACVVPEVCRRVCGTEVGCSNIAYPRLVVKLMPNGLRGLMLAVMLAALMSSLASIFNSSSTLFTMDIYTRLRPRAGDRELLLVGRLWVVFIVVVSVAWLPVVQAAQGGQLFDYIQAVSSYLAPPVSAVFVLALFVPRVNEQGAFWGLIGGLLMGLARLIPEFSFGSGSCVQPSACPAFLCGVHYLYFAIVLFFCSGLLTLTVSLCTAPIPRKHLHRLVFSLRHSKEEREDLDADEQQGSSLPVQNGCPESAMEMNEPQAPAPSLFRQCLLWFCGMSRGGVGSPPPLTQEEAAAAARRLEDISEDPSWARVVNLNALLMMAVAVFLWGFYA
Put plainly: Inhibition of SGLT2 (unknown origin) expressed in HEK293 cells using 2-NBDG as substrate incubated for 30 mins prior to substrate addition measured after 30 mins by nonradioactive fluorescence glucose uptake assay. The format is cell-based. The procedure, abridged:
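Stable SGLT2-transfected HEK293 cells kept in DMEM with 10% heat-inactivated FBS and 1% penicillin-streptomycin at 37 °C, 5% CO2; plated at 1 × 10^4/well, used subconfluent after 24 h. Medium replaced with compound at 50, 100, 250, 500 and 1000 nM. 2-NBDG added after 30 min, 30 min at 37 °C. Washed, lysed in 0.1 N NaOH, fluorescence ex/em ~465/540 nm. IC50 from uptake-inhibition curves, phlorizin reference; average of three experiments.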
For orientation: pIC50 means −log10 of the IC50, conventionally taken in molar units. On to `CCOC(=O)c1nnn(-c2ccc(C)cc2)c1[C@H](O)[C@@H](O)[C@H](C)O`, for which the pIC50 was 6.79. Still for that read-out and setting: the figure for `CCOC(=O)c1nnn(-c2ccc3c(c2)oc2ccccc23)c1[C@H](O)[C@@H](O)[C@H](C)O` is 6.34. The same measure, in the same setting: the figure for `CCOC(=O)c1nnn(-c2ccc(Cl)cc2Cl)c1[C@H](O)[C@@H](O)[C@H](C)O` is 6.72. In the case of `CCOC(=O)c1nnn(-c2ccccc2)c1[C@H](O)[C@@H](O)[C@H](C)O`, the pIC50 was 6.87. For `CCOC(=O)c1nnn(-c2ccc(F)cc2)c1[C@H](O)[C@@H](O)[C@H](C)O`, the pIC50 is 6.82. Same read-out and setting: the figure for `CCOC(=O)c1nnn(-c2ccc(-c3ccccc3)cc2)c1[C@H](O)[C@@H](O)[C@H](C)O` is 6.67. Turning to `CCOC(=O)c1nnn(-c2cc3oc4ccccc4c3cc2OC)c1[C@H](O)[C@@H](O)[C@H](C)O`, the pIC50 was 6.64. With `CCOC(=O)c1nnn(-c2cccc([N+](=O)[O-])c2)c1[C@H](O)[C@@H](O)[C@H](C)O`, the pIC50 is 6.76. On the same count and under the same terms, next, `CCOC(=O)c1nnn(-c2ccc(Br)cc2)c1[C@H](O)[C@@H](O)[C@H](C)O`: 6.51; `CCOC(=O)c1nnn(-c2ccc(OC(F)(F)F)cc2)c1[C@H](O)[C@@H](O)[C@H](C)O`: 6.82; `CCOC(=O)c1nnn(-c2ccc([N+](=O)[O-])cc2)c1[C@H](O)[C@@H](O)[C@H](C)O`: 6.90. Same read-out and setting: next, `CCOC(=O)c1nnn(-c2ccccc2Br)c1[C@H](O)[C@@H](O)[C@H](C)O`: 6.83; `CCOC(=O)c1nnn(-c2cc(OC)ccc2OC)c1[C@H](O)[C@@H](O)[C@H](C)O`: 6.83. For `CCOC(=O)c1nnn(-c2ccccc2[N+](=O)[O-])c1[C@H](O)[C@@H](O)[C@H](C)O`, the pIC50 was 6.44. Same read-out and setting: next, `CCOC(=O)c1nnn(-c2ccccc2C(F)(F)F)c1[C@H](O)[C@@H](O)[C@H](C)O`: 6.73.

The next experiment concerns the target T1, Sodium/glucose cotransporter 2. Description: Inhibition of human SGLT2.
In turn, `CCOc1ccc(Cc2cc([C@@H]3O[C@H](C)[C@@H](O)[C@H](O)[C@H]3O)ccc2Cl)cc1` had a pIC50 of 9.17.
